Results published in ChEMBL document CHEMBL4513216, “Probing the Open Global Health Chemical Diversity Library for Multistage-Active Starting Points for Next-Generation Antimalarials” (ACS Infect Dis, 2020).

Test: Toxicity liver stage against HepG2, at 10uM
Format: cell-based
Set-up: test concentration 10 uM, cell line HepG2-A16-CD81EGFP
Conditions: human, HepG2-A16-CD81EGFP cells; read-out: INHIBITION
Procedure, shortened: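 Uninfected HepG2-A16-CD81EGFP cells, 3 × 10^3 per well, 1536-well, plated on prespotted compound at 10 μM final, parasite-free screening media added to match infected plates; puromycin 10 μM positive, DMSO 0.5% negative; run in parallel with 48 h PbLuc assay at 37 °C, 5% CO2; viability by CellTiter-Glo luminescence, normalized to controls.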

| SMILES | cytotoxicity at 10 µM |
| --- | --- |
| NC(=O)CCNC(=O)C1(N2CCCCC2)Cc2ccccc2C1 | -8.56% |
| O=C(O)[C@@H]1CN(C(=O)c2ccc(Cl)cc2)C[C@H]1c1cccc(F)c1 | -132% |
| Cc1c(CN2CCC(C(=O)O)(n3cccn3)CC2)oc2ccccc12 | -2.67% |
| CCN1CCC2(CCC1=O)CN(c1nccc(N)n1)CCN2C (stereo unspecified) | 0.562% |
| CC(=O)c1cc(CN2C[C@@H](N(C)C)[C@H](C(C)C)C2)cs1 | 0.305% |
| CNc1nc(C(=O)NCc2cccnc2N(C)C2CCCCC2)cs1 | -5.35% |
| COc1cccc(C(=O)N2C[C@@H](C(=O)O)[C@H](c3ccccc3C)C2)c1 | 0.291% |
| Cc1oc(-c2cccc(F)c2F)nc1CN(CCO)C(C)C | -15.2% |
| CC(CO)CN(Cc1ccccc1)C(=O)c1csc(CN(C)C)n1 (stereo unspecified) | -8.69% |
| Cc1cccnc1CN1CCN(C(=O)c2cc(Cl)c[nH]c2=O)CC1 | 6.22% |
| COc1ccc(C)cc1-n1cnnc1C1CCOCC1 | 11.2% |
| OC(CNc1ncnc2c1CCNCC2)C(F)(F)F (stereo unspecified) | -4.92% |
| CCCC(C)CN1CCC(n2cc(CCCO)nn2)CC1 (stereo unspecified) | 3.22% |
| CCSCCNC(=O)C(c1cccc(C)c1)N(C)C (stereo unspecified) | -23% |
| OC1(CN2CCCC2)CCCN(Cc2ccc(F)cc2Cl)C1 (stereo unspecified) | 20.9% |
| Cc1cnn(C(C)C2CC2)c1NC(=O)c1cnccn1 (stereo unspecified) | -5.39% |
| CN(Cc1nccs1)c1nc(-c2ccccn2)nc2c1CCNCC2 | -14% |
| CCCn1nccc1C(=O)N1CCCN(CCCc2ccccc2)CC1 | -2.06% |
| Cc1nc2n(n1)CC(NCc1cc(Cl)c3c(c1)OCCO3)CC2 (stereo unspecified) | -6.14% |

| SMILES | cytotoxicity at 10 µM |
| --- | --- |
| O=C(CCN1CCOC1=O)Nc1cnn(-c2ccccc2Cl)c1 | -3.39% |
| COc1ccccc1C(O)CNC(=O)NCc1csc(C)n1 (stereo unspecified) | -5.34% |
| Cc1noc(C)c1S(=O)(=O)NC(=O)COc1cccc(C(C)C)c1 | -10.7% |
| NC(=O)CN1CCN(C(=O)c2cc(Cl)cc3cccnc23)CC1 | -9.19% |
| CCn1ccnc1CN1CCCN(C(=O)c2scnc2C)CC1 | -7.77% |
| CC(C)c1nnc2n1CCN(CCC(=O)N1CCc3ccccc31)C2 | -21.1% |
| O=C(Cc1ccccc1)N1CCN(CC(O)c2ccc(F)cc2)CC1 (stereo unspecified) | -13.8% |
| Cc1nn(C)c(C)c1C1CCCN1Cc1ccc(C(N)=O)cc1 (stereo unspecified) | -1.01% |
| CC(NC(=O)N1CCC(c2ccccc2)CC1)c1nncn1C (stereo unspecified) | -10.3% |
| Cn1nc2c(cc1=O)CN(Cc1nc(-c3cccnc3)no1)CC2 | -14.6% |
| Cc1cnn(CC(C)NCc2ccccc2OCc2cccnc2)c1 (stereo unspecified) | -12.9% |
| CC(NCc1cccc(Cl)c1)c1ccc(OCC(=O)NC2CC2)cc1 (stereo unspecified) | -12.2% |
| c1cnn(CC2CN(c3ncnc4[nH]ccc34)CCO2)c1 (stereo unspecified) | -8.81% |
| CC(=O)NCC1CCN(C(=O)NCCc2ccc(Cl)s2)CC1 | -6.19% |
| Cc1cnn(CC2CCCN2Cc2nnc(C3CC3)n2C)c1 (stereo unspecified) | -12.2% |
| CCn1ccnc1CN1CCCN(C(=O)Cc2ccccc2C)CC1 | -1.99% |
| O=C(Cc1ccccn1)N1CCN(C(=O)CC2CCCCC2)CC1 | 5.35% |
| CCC(C)C(=O)NCc1ccc(-n2cncn2)nc1 (stereo unspecified) | 8.85% |
| Cc1ccc(C)c(NC(=O)C(C)N2CCCN(c3nccs3)CC2)c1 (stereo unspecified) | -19.8% |

| SMILES | cytotoxicity at 10 µM |
| --- | --- |
| Cc1nc(C)n(CC2CN(Cc3cccnc3)CCO2)n1 (stereo unspecified) | -5.38% |
| Cc1nc(C)c(C(=O)NCCNC(=O)Cc2cccc(F)c2)s1 | -8.45% |
| Cn1ccnc1CN1CCN(CC(=O)NCC(F)(F)F)CC1 | -10% |
| O=C(CCN1CCCN(c2nccs2)CC1)NCC1CCCCC1 | -5.1% |
| O=C(c1ccc(O)c(Cl)c1)N1CCC(c2n[nH]c(C3CC3)n2)CC1 | 6.91% |
| CC(C)c1nc(CN2CCN(C(C)c3nc(C4CC4)no3)CC2)no1 (stereo unspecified) | 6.54% |
| Cc1nc(CN2CCCN(CC(=O)Nc3cccnc3)CC2)no1 | 2.31% |
| CCCC(=O)N1CCc2c(CNS(C)(=O)=O)cncc2C1 | 4.36% |
| c1cnc(NC[C@H]2OC[C@@H]3CCN(Cc4ccsc4)C[C@@H]32)nc1 | -2.01% |
| CCN1CCC2(COCc3cnc(NCC4CC4)nc32)C1 (stereo unspecified) | -12.9% |
| COCC1CN(Cc2cccnc2)Cc2nnn(CC3CC3)c21 (stereo unspecified) | -0.0925% |
| CNC(=O)c1cc2c(nc1N(C)C)CCN(C)CC2 | -149% |
| COCC1CN(c2ccc(C)nn2)Cc2cnn(CC3CCOCC3)c21 (stereo unspecified) | 4.62% |
| CN(C)c1cc(C2CCCNC2)ccn1 (stereo unspecified) | -2.68% |
| O=C(C1=CC2(CCN(CCO)CC2)c2ccccc21)N1CCCC1 | -1.16% |
| COCCN1CCCn2c(nc(Cn3cncn3)cc2=O)C1 | 3.39% |
| O=C(NCCn1nc(C2CCNC2)c2cccnc21)C1CC1 (stereo unspecified) | -25.8% |
| Cn1ccc(C(=O)NC2CCC23CCN(C(=O)c2ccncc2)CC3)c1 (stereo unspecified) | -9.84% |
